This note sets out measurements from ChEMBL document CHEMBL1126868, “Inhibitors of blood platelet cAMP phosphodiesterase. 4. Structural variation of the side-chain terminus of water-soluble 1,3-dihydro-2H-imidazo[4,5-b]quinolin-2-one derivatives” (J Med Chem, 1993).

Data set [1] in a line: Aqueous solubility. Type of data set: physicochemical. As to conditions: read-out: S. In outline:
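A 10-mg sample was placed in 0.5 mL water and diluted stepwise up to 10 mL, or until it dissolved. Solubility is reported in mg/mL.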

The species entered for the next data set is Homo sapiens. In words: Inhibition of human platelet aggregation induced by ADP after 3 min incubation with platelet rich plasma. In kind it is functional. As to conditions: 0.05 h. Put shortly: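 Human platelet-rich plasma was preincubated with drug for 3 min (standard) or 15 min, then aggregation was induced with 5.86 μM ADP. Aggregation at a range of drug concentrations was compared with vehicle-treated controls, and IC50 was taken from dose-response curves. Values are single, duplicate or triplicate (with SD) determinations.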

pIC50: −log10 of the molar value.

As to `Cl.O=S(=O)(CCCOc1ccc2[nH]c3nc(O)nc-3cc2c1)N1CCN(c2nc3ccccc3s2)CC1`, the solubility in data set [1] worked out at 1000 µg/mL. The compound also had a pIC50 in the data set listed under Homo sapiens of 5.31.
For `Cl.Oc1nc2cc3cc(OCCCCc4nnnn4C4CCN(Cc5ccc(F)cc5)CC4)ccc3[nH]c-2n1` the same measures were greater than 5000 µg/mL and 7.29.
For `CC(C)CN1CCC(n2nnnc2CCCOc2ccc3[nH]c4nc(O)nc-4cc3c2)CC1.Cl`, the solubility in data set [1] is greater than 10000 µg/mL. This compound showed a negative-log IC50 (pIC50) in the data set listed under Homo sapiens of 8.03.
On the same counts, the results for `Cl.Oc1nc2cc3cc(OCCCc4nnnn4C4CCN(CC5CCCCO5)CC4)ccc3[nH]c-2n1` (stereo not drawn) are greater than 10000 µg/mL and 7.15.
On to `Cl.O=C(NCCCOc1ccc2[nH]c3nc(O)nc-3cc2c1)N1CCN(Cc2ccsc2)CC1`, for which the solubility in data set [1] stood at 3000 µg/mL. The compound further showed a pIC50 in the data set filed under Homo sapiens of 6.55.
Consider `Cl.O=S(=O)(CCCCOc1ccc2[nH]c3nc(O)nc-3cc2c1)C1CCN(Cc2ccc(F)cc2)CC1`, for which the solubility in data set [1] was determined as 2000 µg/mL. Also, the pIC50 in the data set filed under Homo sapiens is 7.17.
For `Cl.O=C(NCCCOc1ccc2[nH]c3nc(O)nc-3cc2c1)N1CCN(c2ccccn2)CC1`, the solubility in data set [1] is 500 µg/mL. In the data set filed under Homo sapiens, this compound showed a pIC50 of 6.16.
For `Cl.O=S(=O)(CCCCOc1ccc2[nH]c3nc(O)nc-3cc2c1)C1CCN(Cc2ccccc2)CC1` the same measures were 5000 µg/mL and 7.38.
`Cl.O=C(NCCCOc1ccc2[nH]c3nc(O)nc-3cc2c1)N1CCNCC1`: the solubility in data set [1] was greater than 20000 µg/mL. In addition, in the data set filed under Homo sapiens, the pIC50 is 5.09.
In the case of `Cl.Oc1nc2cc3cc(OCCCCc4nnnn4C4CCN(CC5CCCCC5)CC4)ccc3[nH]c-2n1`, the solubility in data set [1] was greater than 5000 µg/mL. This compound also gave a pIC50 in the data set filed under Homo sapiens of 7.70.
On the same counts, the results for `Cl.O=S(=O)(CCCOc1ccc2[nH]c3nc(O)nc-3cc2c1)C1CCN(CCC2CCCCC2)CC1` are less than 5000 µg/mL and 7.32.
In the case of `Cl.O=C(NCCCOc1ccc2[nH]c3nc(O)nc-3cc2c1)N1CCN(CCc2ccccc2)CC1`, in data set [1], the solubility worked out at 250 µg/mL. The compound also showed a pIC50 in the data set listed under Homo sapiens of 6.52.
In the case of `CCC(CC)CN1CCC(n2nnnc2CCCCOc2ccc3[nH]c4nc(O)nc-4cc3c2)CC1.Cl`, in data set [1], the solubility is greater than 5000 µg/mL. In the data set listed under Homo sapiens, this compound had a pIC50 of 7.92.
As to `O=CN1CCN(S(=O)(=O)CCCOc2ccc3[nH]c4nc(O)nc-4cc3c2)CC1`, in data set [1], the solubility was less than 1000 µg/mL. This compound also had a pIC50 in the data set filed under Homo sapiens of 4.88.
On the same counts, the results for `Cl.Oc1nc2cc3cc(OCCCc4nnnn4C4CCNCC4)ccc3[nH]c-2n1` are greater than 20000 µg/mL and 4.94.
In the case of `Cl.Oc1nc2cc3cc(OCCCCc4nnnn4C4CCN(Cc5ccccc5)CC4)ccc3[nH]c-2n1`, the solubility in data set [1] is greater than 5000 µg/mL. This compound showed a pIC50 in the data set filed under Homo sapiens of 7.51.
In the case of `Cl.Cl.O=C(NCCCOc1ccc2[nH]c3nc(O)nc-3cc2c1)N1CCN(Cc2ccc(Cl)cc2)CC1`, in data set [1], the solubility stood at 200 µg/mL. For the same compound, the pIC50 in the data set filed under Homo sapiens is 6.54.
On to `Cl.Oc1nc2cc3cc(OCCCCc4nnnn4C4CCNCC4)ccc3[nH]c-2n1`, for which, in data set [1], the solubility was 5000 µg/mL. In addition, the pIC50 in the data set filed under Homo sapiens was 5.27.
On the same counts, the results for `Cl.O=C(NCCCOc1ccc2[nH]c3nc(O)nc-3cc2c1)N1CCN(CC2CCCC2)CC1` are 700 µg/mL and 7.03.
For `CCCC(CCC)CN1CCN(C(=O)NCCCOc2ccc3[nH]c4nc(O)nc-4cc3c2)CC1.Cl`, in data set [1], the solubility was found to be 500 µg/mL. For the same compound, the pIC50 in the data set filed under Homo sapiens was 6.89.
Consider `CCOC(=O)N1CCC(S(=O)(=O)CCCOc2ccc3[nH]c4nc(O)nc-4cc3c2)CC1`, for which, in data set [1], the solubility was less than 1000 µg/mL. The compound also had a pIC50 in the data set filed under Homo sapiens of 6.19.
With `Cl.O=S(=O)(CCCCOc1ccc2[nH]c3nc(O)nc-3cc2c1)C1CCN(CC2CCCCC2)CC1`, the solubility in data set [1] was found to be 2000 µg/mL. For the same compound, in the data set listed under Homo sapiens, the pIC50 is 7.52.
For `Cl.Oc1nc2cc3cc(OCCCc4nnnn4C4CCN(CCc5ccccc5)CC4)ccc3[nH]c-2n1` the same measures were less than 5000 µg/mL and 7.08.
Consider `CC(C)CN1CCC(S(=O)(=O)CCCOc2ccc3[nH]c4nc(O)nc-4cc3c2)CC1.Cl`, for which, in data set [1], the solubility was greater than 10000 µg/mL. This compound also had a pIC50 in the data set filed under Homo sapiens of 7.57.
For `Cl.O=S(=O)(CCCCOc1ccc2[nH]c3nc(O)nc-3cc2c1)C1CCNCC1` the same measures were greater than 10000 µg/mL and 4.83.
On to `Cl.O=C(NCCCOc1ccc2[nH]c3nc(O)nc-3cc2c1)N1CCN(CC2CCCCCC2)CC1`, for which the solubility in data set [1] was found to be 2000 µg/mL. The compound also had a negative logarithm of the IC50 (pIC50) in the data set filed under Homo sapiens of 7.27.
On to `Cl.O=S(=O)(CCCOc1ccc2[nH]c3nc(O)nc-3cc2c1)N1CCNCC1`, for which, in data set [1], the solubility is greater than 20000 µg/mL. This compound showed a pIC50 in the data set filed under Homo sapiens of 4.81.
In the case of `Cl.O=S(=O)(CCCOc1ccc2[nH]c3nc(O)nc-3cc2c1)N1CCN(CCC2CCCCC2)CC1`, the solubility in data set [1] is less than 5000 µg/mL. Also, the pIC50 in the data set filed under Homo sapiens is 5.69.
With `Cl.O=C(NCCCOc1ccc2[nH]c3nc(O)nc-3cc2c1)N1CCN(CC2CCCCO2)CC1` (stereo not drawn), the solubility in data set [1] was greater than 20000 µg/mL. This compound also had a pIC50 in the data set filed under Homo sapiens of 6.80.
On the same counts, the results for `Cl.O=C(NCCCOc1ccc2[nH]c3nc(O)nc-3cc2c1)N1CCN(c2ncccn2)CC1` are 100 µg/mL and 6.49.
On to `Cl.Cl.O=S(=O)(CCCOc1ccc2[nH]c3nc(O)nc-3cc2c1)N1CCN(Cc2ccc(Cl)cc2)CC1`, for which the solubility in data set [1] was greater than 20000 µg/mL. The compound also showed a pIC50 in the data set listed under Homo sapiens of 6.28.
For `Cl.Oc1nc2cc3cc(OCCCc4nnnn4C4CCN(CC5CCCCCC5)CC4)ccc3[nH]c-2n1`, the solubility in data set [1] turned out to be 1000 µg/mL. The compound also had a pIC50 in the data set filed under Homo sapiens of 7.77.
As for `Cl.O=S(=O)(CCCOc1ccc2[nH]c3nc(O)nc-3cc2c1)C1CCN(CCc2ccccc2)CC1`, the solubility in data set [1] was less than 5000 µg/mL. The pIC50 in the data set listed under Homo sapiens was 6.89.
Take `CCC(CC)CN1CCC(S(=O)(=O)CCCCOc2ccc3[nH]c4nc(O)nc-4cc3c2)CC1.Cl`: the solubility in data set [1] is 5000 µg/mL. For the same compound, the pIC50 in the data set filed under Homo sapiens was 7.68.
On the same counts, the results for `CCOC(=O)N1CCC(S(=O)(=O)CCCCOc2ccc3[nH]c4nc(O)nc-4cc3c2)CC1` are less than 1000 µg/mL and 6.39.
In the case of `Cl.O=C(NCCCOc1ccc2[nH]c3nc(O)nc-3cc2c1)N1CCC(N2CCCCC2)CC1`, in data set [1], the solubility was greater than 20000 µg/mL. The same compound had a pIC50 in the data set listed under Homo sapiens of 5.01.
On the same counts, the results for `Cl.O=S(=O)(CCCOc1ccc2[nH]c3nc(O)nc-3cc2c1)N1CCN(CCc2ccccc2)CC1` are less than 10000 µg/mL and 5.98.
Turning to `Cl.O=S(=O)(CCCOc1ccc2[nH]c3nc(O)nc-3cc2c1)N1CCN(Cc2cccc(C(F)(F)F)c2)CC1`, in data set [1], the solubility is 2000 µg/mL. The pIC50 in the data set filed under Homo sapiens was 6.49.
For `Cl.O=S(=O)(CCCOc1ccc2[nH]c3nc(O)nc-3cc2c1)C1CCNCC1` the same measures were greater than 10000 µg/mL and less than 4.18.
As to `CCOC(=O)N1CCC(n2nnnc2CCCOc2ccc3[nH]c4nc(O)nc-4cc3c2)CC1`, the solubility in data set [1] is less than 1000 µg/mL. The compound also showed a pIC50 in the data set listed under Homo sapiens of 6.38.
On to `COc1ccc(CN2CCN(S(=O)(=O)CCCOc3ccc4[nH]c5nc(O)nc-5cc4c3)CC2)cc1.Cl`, for which the solubility in data set [1] is greater than 20000 µg/mL. Also, the pIC50 in the data set filed under Homo sapiens was 6.34.
With `CCCC(CCC)CN1CCC(n2nnnc2CCCOc2ccc3[nH]c4nc(O)nc-4cc3c2)CC1.Cl`, in data set [1], the solubility worked out at 2000 µg/mL. This compound also had a pIC50 in the data set filed under Homo sapiens of 7.09.
For `Cl.O=C(NCCCOc1ccc2[nH]c3nc(O)nc-3cc2c1)N1CCN(CCC2CCCCC2)CC1`, the solubility in data set [1] is 500 µg/mL. Besides, the pIC50 in the data set filed under Homo sapiens was 7.14.
For the compound `CCOC(=O)N1CCC(n2nnnc2CCCCOc2ccc3[nH]c4nc(O)nc-4cc3c2)CC1`, the solubility in data set [1] was less than 1000 µg/mL. For the same compound, in the data set listed under Homo sapiens, the pIC50 was 7.00.

The term pIC50 denotes the negative decadic logarithm of the IC50, by convention in mol/L. The low end stands for a high IC50, the high end for a low IC50.
